Source: PubChem (The Scripps Research Institute Molecular Screening Center)
FXN GAA850 act – activators of GAA850 frataxin (FXN) promoter; HEK293 lucGAA850 FXN promoter luciferase reporter, 24 h; percent of 10 µM SAHA response; activation, % at 6 µM; 0.56% of 360,000 active; AID 540364;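 active = activation above the average of all compounds screened plus 3 SD, cutoff fixed separately per campaign, cut at about 7.5% in these data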
proCasp7 act – counter-screen for procaspase-3 activators: activators of human procaspase-7; recombinant procaspase-7, Ac-DEVD-pNA absorbance 405 nm; D23A/D198A/D206A triple mutant, cannot self-cleave; scale: DMSO 0, 5 µM enzyme 100; activation, % at 8.5 µM; 0.093% of 330,000 active; AID 463210;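 active = percent activation above the screen-wide mean plus 3 SD, cut at about 25% in these data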
Target sequence (P55210 whole entry D23A/D198A/D206A): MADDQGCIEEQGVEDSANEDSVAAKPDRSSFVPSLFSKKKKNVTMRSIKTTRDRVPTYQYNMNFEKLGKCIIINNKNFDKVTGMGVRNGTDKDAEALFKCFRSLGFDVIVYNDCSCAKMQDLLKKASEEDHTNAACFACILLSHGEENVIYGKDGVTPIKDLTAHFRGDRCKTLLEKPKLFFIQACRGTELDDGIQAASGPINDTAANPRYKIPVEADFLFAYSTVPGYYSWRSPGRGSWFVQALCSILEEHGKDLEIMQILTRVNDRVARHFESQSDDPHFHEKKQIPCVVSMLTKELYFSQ
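Assay system – Uncleavable procaspase-7 mutant enzyme · Quantity – 2 µM procaspase-7 mutant as dispensed · Times – 1 h preincubation, 2 h reaction · Dosing – single nominal 8.5 µM compound dose, 0.8% DMSO final · Buffer or medium – Zinc-free 50 mM HEPES buffer, pH 7.4, with NaCl and Triton X-100 · Detection – Epi-absorbance of released pNA at 405 nm, two timepoints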
proCasp3 act – activates human procaspase-3; activation, % at 8.5 µM; 0.11% of 330,000 active; P42574; recombinant procaspase-3 D3A, Ac-DEVD-pNA absorbance 405 nm;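 active = activation above the mean of all tested compounds plus 3 SD, cut at about 21% in these data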
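Test system: Procaspase-3 D3A mutant; medium: Zinc-free HEPES/NaCl buffer with 0.01% Triton X-100 at pH 7.4; reagent: DEVD-pNA substrate; doses: one concentration, 8.5 µM nominal, 0.8% DMSO; times: 1 h preincubation plus 2 h reaction at 25 °C; signal: Epi-absorbance at 405 nm of released p-nitroaniline, 0 and 120 min; replicates: singlicate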
GAA30 FXN cntr – GAA30 FXN promoter activation counter-screen; shares compounds with FXN GAA850 act; HEK293 lucGAA30 FXN promoter luciferase, 24 h; DMSO = 0%, 5 µM ipriflavone = 100%; activation, % at 6 µM; 66% of 1,900 active;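 active = mean activation above the mean of solvent-only control wells plus 3 SD, cut at about 22% in these data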;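 also: counterscreen of GAA850 promoter hits where activity marks nonselective or luminescence artifacts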
FXN GAA850 conf – confirmation of GAA850 frataxin (FXN) promoter activators | 86% of 1,900 active | shares compounds with FXN GAA850 act | HEK293 lucGAA850 FXN promoter luciferase reporter, 24 h; 100% = activation by SAHA | AID 588351 | activation, % at 6 µM;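 active = mean activation above a set limit taken from the primary screen, cut at about 8% in these data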
A number is an active result; i = inactive; nt = not tested or not shown. Only some compounds are listed: those with a hit (about 0.7% of all), similar ones and a draw of the others.

SMILES	FXN GAA850 act	proCasp7 act	proCasp3 act	GAA30 FXN cntr	FXN GAA850 conf
CCn1c(SCc2nc3ccccc3s2)nc2cc(S(=O)(=O)N3CCOCC3)ccc21	12	i	i	81	33
C=C(C)CNC(=O)c1ccc2nc(Cc3ccc(OC)cc3)oc2c1	i	i	i	nt	nt
Fc1ccc(Nc2nc(-c3ccncc3)cs2)cc1	7.9	i	i	89	33
COc1ccc(/C=C/C(=O)Oc2ccc(C=O)cc2OC)cc1	i	i	i	nt	nt
CCCC(=O)N(C1CC(C)C(C#N)(C#N)C1(C#N)C#N)N(C)C (stereo unspecified)	i	i	i	nt	nt
CCCCOC(=O)Nc1nnc(CC)s1	7.7	i	i	51	27
CN1CCC[C@H]1CCNc1ccc2c(=O)c3ccccc3n(C)c2c1	13	nt	nt	46	69
Cn1/c(=N/N=C/c2ccc(N3CCOCC3)cc2)sc2ccccc21	i	i	i	nt	nt
O=C(NCc1ccco1)/C(=C/c1ccc(F)cc1)NC(=O)c1ccccc1	i	i	i	nt	nt
Cc1cc(C)n2nc(/C(C#N)=C/c3ccccn3)c(C#N)c2n1	16	i	i	32	37
CCOC(=O)c1cnc(-c2ccccc2)nc1N(C)C	8.7	i	i	120	41
CCOC(=O)c1sc(Nc2nc3ccc(OC)cc3s2)cc1C	i	i	i	nt	nt
Cc1ccc(C)c(S(=O)(=O)N(C)c2ccc(OC(=O)C3CCN(C(=O)Nc4ccccc4)CC3)cc2)c1	i	nt	nt	nt	nt
CCN1C(=O)/C(=C\c2ccc(-c3cccc(C(=O)OC)c3)o2)SC1=Nc1ccc(C(=O)O)cc1	nt	i	i	nt	nt
CCOC(=O)CSc1nc(N)c(C#N)c(-c2cccs2)c1C#N	i	i	i	nt	nt
Cc1cc(C(=O)N(C)Cc2c(F)cccc2Cl)c2ccccc2n1	i	i	i	nt	nt
COc1cc(OC)cc(C(=O)OCC(=O)NC2CCCCCC2)c1	i	i	i	nt	nt
C/C(CC(=O)NCc1ccccc1Cl)=N/NC(=O)c1ccccn1	8.2	i	i	49.6	13.7
Cc1cccc(/C=C/C(=O)c2ccc([N+](=O)[O-])o2)c1	11.3	i	i	i	i
CCOC(=O)NC(=O)CSc1nc(-c2ccc(C)c(C)c2)cn1-c1ccccc1	7.9	i	i	62.1	33.9
COc1ccccc1N(C)S(=O)(=O)c1ccc(Cl)c(C(=O)NNC(=O)c2ccccc2O)c1	i	i	i	nt	nt
O=C(NCc1cccc(C(F)(F)F)c1)c1cc(Cl)ccc1Cl	i	i	i	nt	nt
COc1ccc(C(=O)NCC2CCCCC2)cc1S(=O)(=O)N1CCOCC1	i	i	i	nt	nt
CCc1cc(-c2nnn(CCC3COCCO3)c2CC)cc(CC)c1-c1cn(CCc2c[nH]c3ccccc23)nn1 (stereo unspecified)	i	nt	nt	nt	nt
Cc1cc(NC(=O)CCS(=O)(=O)c2nc(-c3ccccc3)cc(C(F)(F)F)n2)no1	i	i	i	nt	nt
SMILES	FXN GAA850 act	proCasp7 act	proCasp3 act	GAA30 FXN cntr	FXN GAA850 conf
c1ccc(COCCN2CCN(CCOCc3ccccc3)CC2)cc1	i	i	i	nt	nt
CCOCCCn1c(SCc2nc3ccccc3s2)nc2ccccc2c1=O	i	i	i	nt	nt
COc1ccccc1N(C)S(=O)(=O)c1ccc(Cl)c(C(=O)NCC2(N(C)C)CCCCC2)c1	12	i	i	25	i
CCOC(=O)c1sc(=NC(=O)c2cccs2)n(C)c1C	i	i	i	nt	nt
C=CCn1c(SCC(=O)NCc2ccc3c(c2)OCO3)nc2scc(-c3ccc(F)cc3)c2c1=O	i	i	i	nt	nt
COc1ccc(Nc2cc(C)nc(N3CCN(C(=O)c4ccc5c(c4)OCO5)CC3)n2)cc1	i	i	i	nt	nt
COc1ccccc1-c1ccc2c(c1)C(C)(Cc1ccc(Cl)c(Cl)c1)C(=O)N2 (stereo unspecified)	17	nt	nt	29	11
OCC1CCCN(C(=S)Nc2ccc(Oc3ccccc3)cc2)C1 (stereo unspecified)	10.8	i	i	105.4	34.2
COc1cc(-c2nnc3sc(C4CCCCC4)nn23)cc(OC)c1OC	i	i	i	nt	nt
COc1ccc(S(=O)(=O)N(C)C[C@H]2Oc3ncc(C#CC4(O)CCCC4)cc3C(=O)N([C@@H](C)CO)C[C@@H]2C)cc1	i	nt	nt	nt	nt
